Experimental data: article PMC3753066 (Nature methods, 2013)
In brackets after ≈: the same amount, converted by molar mass. Starred links: 1 amine or outer side, 2 acyl side, 3 side chain; linkers in the order of their positions; H or OH if unused. Non-standard residues stand in square brackets, D forms with d. Residues, ends and D or L forms follow the SMILES beside them. X1 = CCCCCCCC[C@@H](C(=O)[*:2])N(C)[*:1]; Gly(octyl) = CCCCCCCC[C@H](N)C(=O)O; NMeL = CN[C@@H](CC(C)C)C(=O)O

Assays:
MsbA = MsbA (Escherichia coli, UniProt P60752); assay: MsbA ATPase activity and stability in BPs or detergent; format: biochemical, E. coli; details: for ATPase activity of MsbA solubilized in the reagent: measured in triplicate at 37 °C, 20 mM Tris pH 7.5, 20 mM NaCl, 0.2–0.5 mg/mL
Procedure, shortened: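 E. coli MsbA purified in UDM, then mixed with peptide at 50:1–100:1 molar ratio (peptide:protein). Detergent was removed by dialysis (6 kDa cutoff, 4 °C, 1–2 days, TLC-monitored) and the supernatant kept after 300,000 × g, 2 h, 4 °C. Comparison preparations were in UDM, LMNG, Amphipol A8-35 (5:1 w/w) or MSP1D1/DMPC nanodiscs. Samples (0.2–0.5 mg/mL) were held at RT up to 40 days, with linked-enzyme ATPase read-out, means ± standard error.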

[1] = Water solubility of the peptides; format: physicochemical

Sequence of MsbA (P60752 whole entry): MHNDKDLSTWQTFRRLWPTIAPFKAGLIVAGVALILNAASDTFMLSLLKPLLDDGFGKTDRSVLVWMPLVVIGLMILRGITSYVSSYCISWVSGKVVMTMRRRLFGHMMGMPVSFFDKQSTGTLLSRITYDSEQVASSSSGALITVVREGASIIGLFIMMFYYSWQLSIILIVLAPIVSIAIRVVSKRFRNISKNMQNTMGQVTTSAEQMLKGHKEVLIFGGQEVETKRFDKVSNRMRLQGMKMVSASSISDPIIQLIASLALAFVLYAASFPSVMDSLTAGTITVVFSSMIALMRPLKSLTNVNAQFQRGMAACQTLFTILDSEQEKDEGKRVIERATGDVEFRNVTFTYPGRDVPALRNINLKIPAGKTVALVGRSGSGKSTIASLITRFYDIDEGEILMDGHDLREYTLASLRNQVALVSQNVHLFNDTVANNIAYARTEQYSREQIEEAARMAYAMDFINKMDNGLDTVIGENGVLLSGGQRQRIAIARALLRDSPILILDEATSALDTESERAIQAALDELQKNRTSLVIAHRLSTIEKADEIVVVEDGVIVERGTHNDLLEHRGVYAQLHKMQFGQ

Row | Structure (SMILES) | ATPase activity of MsbA solubilized in the reagent (MsbA) | loss of MsbA ATPase activity (MsbA; within the first day of incubation at RT, accompanied by protein precipitation) | solubility [1] | change of MsbA ATPase activity on incubation (MsbA; 40 days of incubation at RT)
1 | CCCCCCCCCCCO[C@@H]1O[C@H](CO)[C@@H](O[C@H]2O[C@H](CO)[C@@H](O)[C@H](O)[C@H]2O)[C@H](O)[C@H]1O [UDM, β-D-undecylmaltoside, reference compound] | 2.2 µmol/min/mg | ~ 80% | – | –
2 | CCCCCCCC[C@H](NC(C)=O)C(=O)N[C@@H](CO)C(=O)N(C)[C@@H](CC(C)C)C(=O)N[C@@H](CO)C(=O)N(C)[C@@H](CC(C)C)C(=O)N[C@@H](CC(=O)O)C(=O)N(C)[C@@H](CCCCCCCC)C(=O)N[C@@H](CC(=O)O)C(N)=O [BP-3] (Ac-[Gly(octyl)]S[NMeL]S[NMeL]D[X1]D-NH2) | – | – | ~1000 µM (≈ 1070 µg/mL) | –
3 | CCCCCCCC[C@H](NC(C)=O)C(=O)N[C@@H](CO)C(=O)N(C)[C@@H](CC(C)C)C(=O)N[C@@H](CO)C(=O)N(C)[C@@H](CC(C)C)C(=O)N[C@@H](CC(=O)O)C(=O)N[C@@H](CCCCCCCC)C(=O)N[C@@H](CC(=O)O)C(N)=O [BP-2] (Ac-[Gly(octyl)]S[NMeL]S[NMeL]D[Gly(octyl)]D-NH2) | – | – | ~3000 µM (≈ 3170 µg/mL) | –
4 | CCCCCCCC[C@H](NC(C)=O)C(=O)N[C@@H](CO)C(=O)N[C@@H](CC(C)C)C(=O)N[C@@H](CO)C(=O)N(C)[C@@H](CC(C)C)C(=O)N[C@@H](CC(=O)O)C(=O)N[C@@H](CCCCCCCC)C(=O)N[C@@H](CC(=O)O)C(N)=O [BP-1] (Ac-[Gly(octyl)]SLS[NMeL]D[Gly(octyl)]D-NH2) | ~ 4 μmol/min/mg | – | ~3000 µM (≈ 3130 µg/mL) | little change
